The record followed here is ChEMBL document CHEMBL4390648, “Chemical synthesis, crystal structure, versatile evaluation of their biological activities and molecular simulations of novel pyrithiobac derivatives” (Eur J Med Chem, 2019).

The subject of data set [1] is Mythimna separata. Briefly: Insecticidal activity against Mythimna separata assessed as larval mortality at 10 mg/l by leaf-dip method. The data set is classed as functional.
The subject of data set [2] is Brassica rapa subsp. oleifera. Briefly: Herbicidal activity against Brassica campestris L assessed as inhibition of rape root growth at 100 mg/l root growth incubated for 48 hrs relative to control. It counts as functional. An outline of the steps: (§1)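 Rape seeds soaked in distilled water for 4 h, then placed on filter paper wetted with inhibitor solution, 15 seeds per 6-cm dish. Germinated in the dark at 28 °C for 48 h. Mean length of 10 roots per plate measured.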

Data set [3] has as its system Arabidopsis thaliana. Briefly: Inhibition of Arabidopsis thaliana AHAS catalytic subunit using pyruvate as substrate at 10 uM measured after 30 mins by colorimetric method relative to control. In outline: (§2)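 Colorimetric assay in 50 mM potassium phosphate pH 7.0 with 50 mM pyruvate, 1 mM thiamine diphosphate, 10 mM MgCl2 and 10 μM FAD. Incubated 30 min at 37 °C for plant AHAS and 30 °C for fungal AHAS. Acetolactate formed was then quantified.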

Data set [4] deals with Arabidopsis thaliana. The experiment in a line: Inhibition of Arabidopsis thaliana AHAS catalytic subunit using pyruvate as substrate at 100 uM measured after 30 mins by colorimetric method relative to control. An outline of the steps:
as §2

In a further data set the test system is Phytophthora capsici. Briefly: Antifungal activity against Phytophthora capsici assessed as reduction in growth at 50 mg/l by mycelium growth rate method relative to control. It counts as functional. An outline of the steps: (§3)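 Mycelium growth rate method against S. sclerotiorum, P. capsici, P. piricola, R. cerealis, W. anthracnose and R. bakanae. Each compound tested at 50 mg/L, with chlorothalonil and PTB as controls. Relative inhibitory ratio (%) calculated from mycelial growth.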

Another data set concerns Ceratobasidium cereale. Briefly: Antifungal activity against Rhizoctonia cerealis assessed as reduction in growth at 50 mg/l by mycelium growth rate method relative to control. It counts as functional. An outline of the steps:
as §3

Data set [5] concerns Brassica rapa subsp. oleifera. The experiment in a line: Herbicidal activity against Brassica campestris L assessed as inhibition of rape root growth at 10 mg/l root growth incubated for 48 hrs relative to control. The data set is classed as functional. An outline of the steps:
as §1

Another data set has as its system Fusarium fujikuroi. The experiment in a line: Antifungal activity against Gibberella fujikuroi assessed as reduction in growth at 50 mg/l by mycelium growth rate method relative to control. The data set is classed as functional. An outline of the steps:
as §3

Data set [6] relates to Candida albicans. The experiment in a line: Antifungal activity against Candida albicans isolate g5 grown in YNB medium incubated for 24 hrs by microdilution method. It counts as functional. As to conditions: isolate g5, 24 h. An outline of the steps:
(§4)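 C. albicans standard strain SC5314 and clinical isolates g5 and 17# tested by broth microdilution in YNB or RPMI 1640 medium. Plates incubated at 35 °C for up to 72 h, with visual readings taken at 24 h. MIC taken as the lowest concentration preventing visible growth.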
For orientation: Dilution methods test growth across graded concentrations, often in twofold steps.

Data set [7] has as its system Tobacco mosaic virus. The experiment in a line: Antiviral activity against Tobacco mosaic virus inoculated in Nicotiana tabacum leaves assessed as passivation by measuring local lesion numbers at 500 mg/l pre-incubated with virus for 30 mins followed by inoculation and measured up to 4 days. It counts as functional. An outline of the steps:
(§5)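 Passivation assay: TMV mixed with an equal volume of compound solution for 30 min, then rubbed onto the left half of N. tabacum L. leaves. The right half received virus mixed with solvent as control. Local lesions counted 3–4 days after inoculation. Compounds tested at 500 or 100 mg/L.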

Data set [8] concerns Botryosphaeria berengeriana. Briefly: Antifungal activity against Physalospora pyricola assessed as reduction in growth at 50 mg/l by mycelium growth rate method relative to control. It counts as functional. An outline of the steps:
as §3

The subject of data set [9] is Candida albicans. Briefly: Antifungal activity against Candida albicans SC5314 grown in RPMI 1640 medium incubated for 24 hrs by microdilution method. It counts as functional. The following applies: SC5314, 24 h. An outline of the steps: as §4
Data set [10] concerns Candida albicans. The experiment in a line: Antifungal activity against Candida albicans SC5314 grown in YNB medium incubated for 24 hrs by microdilution method. The following applies: SC5314, 24 h. The data set is classed as functional. In outline:
as §4

For data set [11], the system named is Candida albicans. Briefly: Antifungal activity against Candida albicans isolate 17 grown in RPMI 1640 medium incubated for 24 hrs by microdilution method. As to conditions: isolate 17, 24 h. The data set is classed as functional. An outline of the steps:
as §4

Data set [12] relates to Candida albicans. The experiment in a line: Inhibition of Candida albicans AHAS catalytic subunit at 100 uM using pyruvate as substrate measured after 30 mins by colorimetric method relative to control. An outline of the steps: as §2
The test system of data set [13] is Candida albicans. Briefly: Antifungal activity against Candida albicans isolate g5 grown in RPMI 1640 medium incubated for 24 hrs by microdilution method. It counts as functional. The following applies: isolate g5, 24 h. In outline: as §4
Data set [14] concerns SARS coronavirus M protease. The experiment in a line: Selectivity index, ratio of CC50 for HEK293T cells to IC50 for SARS coronavirus M protease. It counts as toxicity. The following applies: human, read-out: Ratio CC50/IC50. An outline of the steps: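 Medium discarded, DMSO added, OD570 read; CC50 is the concentration cutting viability by 50%. IC50 from the 37 °C Mpro FRET assay (ex 320/em 405 nm) via V0/V = 1+[I]/IC50.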

In data set [15] the test system is Mythimna separata. The experiment in a line: Insecticidal activity against Mythimna separata assessed as larval mortality at 600 mg/l by leaf-dip method. It counts as functional.
Another data set has as its system Colletotrichum. Briefly: Antifungal activity against Colletotrichum (W. anthracnose) assessed as reduction in growth at 50 mg/l by mycelium growth rate method relative to control. The data set is classed as functional. In outline: as §3
Data set [16] in a line: Inhibition of SARS coronavirus M protease using AVLQSGFRKK as substrate by FRET assay. Further details: species or system Severe acute respiratory syndrome-related coronavirus. In outline: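 Purified SARS-CoV Mpro assayed by FRET. Protein, compound and substrate were preheated at 37 °C and oscillated. Fluorescence (ex 320/em 405 nm) was read every 5 s for 200 reads. IC50 from V0/V = 1+[I]/IC50.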

The subject of another data set is Sclerotinia sclerotiorum. Briefly: Antifungal activity against Sclerotinia sclerotiorum assessed as reduction in growth at 50 mg/l by mycelium growth rate method relative to control. The data set is classed as functional. In outline: as §3
The test system of data set [17] is Candida albicans. The experiment in a line: Antifungal activity against Candida albicans isolate 17 grown in YNB medium incubated for 24 hrs by microdilution method. The following applies: isolate 17, 24 h. It counts as functional. An outline of the steps:
as §4

The test system of data set [18] is Tobacco mosaic virus. Briefly: Antiviral activity against Tobacco mosaic virus inoculated in Nicotiana tabacum leaves assessed as passivation by measuring local lesion numbers at 100 mg/l pre-incubated with virus for 30 mins followed by inoculation and measured up to 4 days. It counts as functional. In outline: as §5
In data set [19] the test system is Candida albicans. Briefly: Inhibition of Candida albicans AHAS catalytic subunit at 10 uM using pyruvate as substrate measured after 30 mins by colorimetric method relative to control. In outline: as §2
Data set [20] can be described thus: Cytotoxicity against HEK293T cells assessed as reduction in cell growth incubated for 48 hrs by MTT assay. The data set is classed as cell-based, HEK-293T. As to conditions: human. An outline of the steps:
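293T cells in logarithmic phase seeded at 12000 cells/well overnight, then exposed to a range of compound concentrations for 48 h. MTT added for a further 4 h, formazan dissolved in DMSO, and OD570 read. CC50 is the concentration reducing viability by 50%.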
Background: Formazan colour is commonly taken as a measure of viable cells.

Data set [21] deals with Severe acute respiratory syndrome-related coronavirus. Briefly: Inhibition of SARS coronavirus M protease using AVLQSGFRKK as substrate at 20 uM by FRET assay relative to control. An outline of the steps: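 Purified SARS-CoV Mpro assayed by FRET. Protein, compound and substrate were preheated at 37 °C and oscillated. Fluorescence (ex 320/em 405 nm) was read every 5 s for 200 reads.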

Structures are written as SMILES. Values after ≈ are worked out from the molar mass of the structure shown. Active and inactive are the calls of the source. The calls are words filed in the database; no cut-off is given here.

As usually defined, the mortality is the percentage killed. For the molecule `CNC(=O)c1cc(Cl)cc(C)c1NC(=O)c1cc(Br)nn1-c1ncccc1Cl` [CHLORANTRANILIPROLE], in the data set on Mythimna separata [1], the mortality at 10 µg/mL is 100%.
For orientation: inhibition means how much of the control response was suppressed. In general, MIC refers to the lowest concentration found to suppress growth. The low end stands for greater potency, the high end for weaker potency. The IC50 is the concentration needed to halve the response being measured. As a reminder, the CC50 is the concentration at which the toxic effect on the cells reaches its halfway point. For the molecule `COc1nc(OC)nc(Sc2ccc(F)cc2C#N)n1`, the “inhibition (INH)” value in [2] stood at 60.3%; in data set [5], 4.6%. For the same molecule, the inhibition was found to be 59.2% in the data set on Arabidopsis thaliana [3]; 71.2% in the data set with Arabidopsis thaliana [4]; 85.1% in the data set with Candida albicans [12]; 36.4% with Candida albicans [19]; 100% in [21]. In addition, the inhibition at 50 µg/mL with Phytophthora capsici is 25%; in the data set on Ceratobasidium cereale it was 57.1%; in the data set on Fusarium fujikuroi it was 33.3%; in data set [8] it was 75%; in the data set on Colletotrichum, 40.5%; in the data set with Sclerotinia sclerotiorum it was 33.3%. Besides, the MIC in the data set on Candida albicans [6] amounted to 50 µg/mL (≈ 171 µM); in the data set with Candida albicans [9], 100 µg/mL (≈ 342 µM); against Candida albicans [10], 50 µg/mL (≈ 171 µM); against Candida albicans [11] it was 100 µg/mL (≈ 342 µM); with Candida albicans [13], 100 µg/mL (≈ 342 µM); against Candida albicans [17], 25 µg/mL (≈ 85.5 µM). The inhibition at 500 µg/mL in the data set with Tobacco mosaic virus [7] came out at 26.4%. Besides, the selectivity ratio in data set [14] worked out at 44.5. In the data set with Mythimna separata [15], the mortality at 600 µg/mL was found to be 20%. Further, the half-maximal inhibitory concentration (IC50) in data set [16] is 4.47 µM. For the same molecule, in the data set with Tobacco mosaic virus [18], the inhibition result was “inactive”. For the same molecule, the 50% cytotoxic concentration (CC50) at 48 h in [20] was more than 200 µM.
